These results are taken from ChEMBL document CHEMBL4138200, “Amino acid and peptide prodrugs of diphenylpropanones positive allosteric modulators of α7 nicotinic receptors with analgesic activity” (Eur J Med Chem, 2018).

Values after ≈ are worked out from the molar mass of the structure shown. Active and inactive are the calls of the source.

In data set [1] the target is Neuronal acetylcholine receptor subunit alpha-7 (Homo sapiens) (UniProt P36544). Put plainly: Positive allosteric modulation of human alpha7 nAChR expressed in Xenopus laevis oocytes assessed as acetyl choline-evoked currents at 10 uM at -80 mV holding potential prtreated for 2 mins followed by co-treatment with acetyl choline by electrophysiology method relative to acetyl choline. The data set is classed as cell-based. In short, it runs like this: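 Defolliculated Xenopus laevis oocytes were injected with 5 ng α7 cRNA and recorded 2–3 days later at 22°C, -80 mV. Compound (10 μM) was bath-preapplied for 2 min, then co-applied with 200 μM ACh by fast pipette application for 0.6 s. Peak current is expressed relative to the ACh-alone control (100%).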
Chain of Neuronal acetylcholine receptor subunit alpha-7 (Homo sapiens) (P36544 whole entry): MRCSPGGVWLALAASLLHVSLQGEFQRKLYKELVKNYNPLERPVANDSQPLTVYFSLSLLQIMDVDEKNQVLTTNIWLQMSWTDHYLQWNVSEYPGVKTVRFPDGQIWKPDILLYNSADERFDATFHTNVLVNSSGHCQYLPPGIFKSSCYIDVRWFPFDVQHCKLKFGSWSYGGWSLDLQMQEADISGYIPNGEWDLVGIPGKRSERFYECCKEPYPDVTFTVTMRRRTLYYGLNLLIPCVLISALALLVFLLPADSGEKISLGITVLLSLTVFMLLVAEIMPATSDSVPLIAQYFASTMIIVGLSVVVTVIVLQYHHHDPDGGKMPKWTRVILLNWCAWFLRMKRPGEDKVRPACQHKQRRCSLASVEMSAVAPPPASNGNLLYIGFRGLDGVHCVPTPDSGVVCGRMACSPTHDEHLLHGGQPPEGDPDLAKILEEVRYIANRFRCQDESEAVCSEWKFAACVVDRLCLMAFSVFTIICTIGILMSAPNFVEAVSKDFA

The subject of data set [2] is Rattus norvegicus. The experiment in a line: Analgesic activity in CFA-induced paw inflammation Wistar rat model assessed as increase in paw withdrawal latency at 10 mg/kg, iv administered at 24 hrs post CFA injection measured at 1 hr post compound administration. The format is functional, organism-based. In outline:
(§1)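 Male Wistar rats (250–300 g). CFA emulsion (1:1 oil/saline, 0.5 mg/ml, 50 μl) was injected intraplantar into the hind paw. 24 h later, compound was dissolved in DMSO, diluted in 0.9% saline (final DMSO 2,5%) and given iv at 10 mg/kg in 0,5 ml. Paw withdrawal latency was measured on a dynamic plantar aesthesiometer (ramp 2.5 g/s, 50 g cutoff), as the mean of three readings per time point, for up to 4 h; n ≥ 6 rats/group, two-way ANOVA with Bonferroni.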

Data set [3] can be described thus: Aqueous solubility of the compound in PBS buffer. The data set is classed as physicochemical.
Data set [4] deals with Rattus norvegicus. Put plainly: Analgesic activity in CFA-induced paw inflammation Wistar rat model assessed as increase in paw withdrawal latency at 10 mg/kg, iv administered at 24 hrs post CFA injection measured at 30 mins post compound administration. The format is functional, organism-based. In short, it runs like this:
as §1

Data set [5] is described as follows: Permeability across apical to basolateral side in human Caco2 cells. The format is ADME, cell-based. The note with it: Caco-2, read-out: permeability. For orientation: Passage across Caco-2 layers is used to estimate intestinal permeability.

On to `CC(C)C(N)C(=O)N1CCC[C@H]1C(=O)NC(C(=O)Oc1ccc(CCC(=O)c2cc(O)ccc2O)cc1)C(C)C` (stereo in doubt), for which the Activity in data set [1] is 24.7%. Also, in the data set on Rattus norvegicus [2], the outcome was Active.

Turning to `Br.CC(C)C(N)C(=O)N1CCC[C@H]1C(=O)NC(C(=O)Oc1ccc(CCC(=O)c2cc(O)ccc2O)c(O)c1)C(C)C` (stereo in doubt), the Activity in data set [1] turned out to be 25.3%. For the same molecule, the solubility entry in data set [3] (buffer) is given as “Soluble”.

As to `O=C(CCc1ccc(O)cc1O)c1cc(O)ccc1O`, in data set [1], the Activity came to 989%.

`Br.CC(C)C(N)C(=O)NC(C(=O)Oc1ccc(CCC(=O)c2cc(O)ccc2O)cc1)C(C)C` (stereo in doubt): the Activity in data set [1] is 14.7%. For the same molecule, the solubility result in data set [3] (buffer) was “Soluble”. Further, in the data set on Rattus norvegicus [2], the result was inactive. For the same molecule, the result in the data set with Rattus norvegicus [4] was Active.

With `CC(C)C(N)C(=O)NC(C(=O)Oc1ccc(CCC(=O)c2cc(O)ccc2O)c(O)c1)C(C)C` (stereo in doubt), the Activity in data set [1] was found to be 26.7%.

`O=C(CCc1ccc(O)cc1)c1cc(O)ccc1O`: the Activity in data set [1] came to 666%. In addition, the Papp A→B in data set [5] was found to be 33.5 ×10⁻⁶ cm/s. Also, in data set [3] (PBS buffer, read-out: solubility), the solubility came to 160 µM (≈ 41.3 µg/mL).

As for `CC(C)C(N)C(=O)NC(C(=O)Oc1ccc(/C=C/C(=O)c2cc(O)ccc2O)c(O)c1)C(C)C` (stereo in doubt), the Activity in data set [1] is 24.5%.

In general, solubility refers to the concentration that dissolves in the medium under given conditions.
